Measured values taken from ChEMBL document CHEMBL4613291, “Structural Elucidation and Antimicrobial Characterization of Novel Diterpenoids from Fabiana densa var. ramulosa” (ACS Med Chem Lett, 2020).
Activity calls are given as the source filed them. No cut-off for these calls is given here.

Columns and labels:
Staphylococcus aureus [1] = assay: Antimicrobial activity against Staphylococcus aureus ATCC 25923 assessed as reduction in bacterial growth at 16 to 64 uM incubated for 16 hrs by broth dilution method; format: functional, organism-based
Method in brief: (§1)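 Bacterial growth was measured with the strain panel split into Gram-negative and Gram-positive groups. Growth is expressed as percentage of vehicle-treated control bacteria. Values are the mean of three independent experiments ± SEM. Each treated group was compared with control for significance (p < 0.05, 0.01, 0.0001). The highest concentration tested was 64 μM.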

Priestia megaterium [2] = assay: Antimicrobial activity against Bacillus megaterium Bm11 assessed as reduction in bacterial growth at 16 to 64 uM incubated for 16 hrs by broth dilution method; format: functional, organism-based; method in brief: as §1
[3] = system: Staphylococcus epidermidis; assay: Antimicrobial activity against Staphylococcus epidermidis ATCC 12228 assessed as reduction in bacterial growth at 16 to 64 uM incubated for 16 hrs by broth dilution method; format: functional, organism-based; method in brief: as §1
Escherichia coli = assay: Antimicrobial activity against Escherichia coli ATCC 25922 assessed as reduction in bacterial growth at 16 to 64 uM incubated for 16 hrs by broth dilution method; format: functional, organism-based; method in brief: as §1
Bacillus thuringiensis [4] = assay: Antimicrobial activity against Bacillus thuringiensis B15 assessed as reduction in bacterial growth at 16 to 64 uM incubated for 16 hrs by broth dilution method; format: functional, organism-based; method in brief: as §1
Pseudomonas aeruginosa = assay: Antimicrobial activity against Pseudomonas aeruginosa ATCC 27853 assessed as reduction in bacterial growth at 16 to 64 uM incubated for 16 hrs by broth dilution method; format: functional, organism-based; method in brief: as §1
[5] = Cytotoxicity against human HaCaT cells assessed as reduction in cell viability at 64 uM incubated for 24 hrs by MTT assay relative to control; format: cell-based; settings: read-out: INH
Method in brief: (§2)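 Human immortalized keratinocytes (HaCaT) were exposed for 24 h across 16–64 μM. Metabolically active cells were read by MTT and calculated as a percentage of vehicle-treated cells. Values are the mean of three independent experiments ± SEM.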

Staphylococcus aureus [6] = assay: Antimicrobial activity against Staphylococcus aureus ATCC 25923 assessed as reduction in bacterial growth at 64 uM incubated for 16 hrs by broth dilution method relative to control; format: functional; settings: ATCC 25923, 16 h; method in brief: as §1
[7] = system: Staphylococcus epidermidis; assay: Antimicrobial activity against Staphylococcus epidermidis ATCC 12228 assessed as reduction in bacterial growth at 64 uM incubated for 16 hrs by broth dilution method relative to control; format: functional; settings: ATCC 12228, 16 h; method in brief: as §1
Bacillus thuringiensis [8] = assay: Antimicrobial activity against Bacillus thuringiensis B15 assessed as reduction in bacterial growth at 64 uM incubated for 16 hrs by broth dilution method relative to control; format: functional; settings: B15, 16 h; method in brief: as §1
HaCaT = assay: Cytotoxicity against human HaCaT cells assessed as reduction in cell viability at 16 to 64 uM incubated for 24 hrs by MTT assay; format: cell-based; method in brief: as §2
Priestia megaterium [9] = assay: Antimicrobial activity against Bacillus megaterium Bm11 assessed as reduction in bacterial growth at 16 to 64 uM incubated for 16 hrs by broth dilution method relative to control; format: functional; method in brief: as §1

Compound: C[C@]12C=C[C@@]3(CC[C@@H]4[C@@](C)(COC(=O)C(=O)OC[C@@]5(C)CCC[C@]6(C)[C@@H]5CC[C@@]57C=C[C@@](C)(CC[C@H]56)C7)CCC[C@@]4(C)[C@@H]3CC1)C2
- inhibition (Staphylococcus aureus [1]): inactive
- inhibition (Priestia megaterium [2]): inactive
- inhibition [3]: inactive
- inhibition (Escherichia coli): inactive
- inhibition (Bacillus thuringiensis [4]): inactive
- inhibition (Pseudomonas aeruginosa): inactive

Compound: C[C@]12C=C[C@@]3(CC[C@@H]4[C@@](C)(COC(=O)C(=O)O)CCC[C@@]4(C)[C@@H]3CC1)C2
- cytotoxicity at 24 h, 64 µM [5]: 36%
- inhibition at 64 µM (Staphylococcus aureus [6]): 40%
- inhibition at 64 µM [7]: 50%
- inhibition at 64 µM (Bacillus thuringiensis [8]): 50%

Compound: C[C@]12C=C[C@@]3(CC[C@@H]4[C@@](C)(CO)CCC[C@@]4(C)[C@@H]3CC1)C2
- Activity (HaCaT): Non-Toxic
- inhibition (Staphylococcus aureus [1]): inactive
- inhibition (Priestia megaterium [2]): inactive
- inhibition [3]: inactive
- inhibition (Escherichia coli): inactive
- inhibition (Bacillus thuringiensis [4]): inactive
- inhibition (Pseudomonas aeruginosa): inactive

Compound: C[C@]12C=C[C@@]3(CC[C@@H]4[C@@](C)(COC(=O)CC(=O)O)CCC[C@@]4(C)[C@@H]3CC1)C2
- cytotoxicity at 24 h, 64 µM [5]: 14%
- inhibition (Staphylococcus aureus [1]): Active
- inhibition (Priestia megaterium [2]): Active
- inhibition [3]: Active
- inhibition at 64 µM (Bacillus thuringiensis [8]): > 70%
- inhibition (INH) (Priestia megaterium [9]): >70%
- inhibition (Bacillus thuringiensis [4]): Active

Compound: C[C@]12C=C[C@@]3(CC[C@@H]4[C@@](C)(COC(=O)CC(=O)OC[C@@]5(C)CCC[C@]6(C)[C@@H]5CC[C@@]57C=C[C@@](C)(CC[C@H]56)C7)CCC[C@@]4(C)[C@@H]3CC1)C2
- inhibition (Staphylococcus aureus [1]): inactive
- inhibition (Priestia megaterium [2]): inactive
- inhibition [3]: inactive
- inhibition (Escherichia coli): inactive
- inhibition (Bacillus thuringiensis [4]): inactive
- inhibition (Pseudomonas aeruginosa): inactive

Compound: C[C@]12C=C[C@@]3(CC[C@@H]4[C@@](C)(COC(=O)CCC(=O)OC[C@@]5(C)CCC[C@]6(C)[C@@H]5CC[C@@]57C=C[C@@](C)(CC[C@H]56)C7)CCC[C@@]4(C)[C@@H]3CC1)C2
- inhibition (Staphylococcus aureus [1]): inactive
- inhibition (Priestia megaterium [2]): inactive
- inhibition [3]: inactive
- inhibition (Escherichia coli): inactive
- inhibition (Bacillus thuringiensis [4]): inactive
- inhibition (Pseudomonas aeruginosa): inactive

Compound: C[C@]12C=C[C@@]3(CC[C@@H]4[C@@](C)(COC(=O)CCC(=O)O)CCC[C@@]4(C)[C@@H]3CC1)C2
- cytotoxicity at 24 h, 64 µM [5]: 20%
- inhibition at 64 µM (Staphylococcus aureus [6]): 40%
- inhibition at 64 µM [7]: 80%
- inhibition at 64 µM (Bacillus thuringiensis [8]): 100%
- inhibition (INH) (Priestia megaterium [9]): 80%
